Assay results reported in ChEMBL document CHEMBL3244294, “Dehydrative metabolites of 1-(3-chlorophenyl)-1methyl-2-phenyl-2-(2-pyridine)ethanol as potential hypocholesteremic agents” (J Med Chem, 1978).

Assays:
Serum [1] = assay: Drug recovery in Sprague-Dawley rat serum at 25 mg/kg, ip after 2 hrs by RP-HPLC analysis; assay type: ADME, organism-based; design: dose 25 mg/kg, route intraperitoneal; conditions: in vivo
Method in brief: (§1)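 Rats received 25 mg/kg ³H-labelled parent (tritium in 2-phenyl ring) by ip injection as an aqueous 0.26% Tween 80 suspension. Serum was taken by cardiac puncture at 2, 10 or 72 h (three rats), separated at 1700g for 30 min and deproteinized with methanol. The residue was analysed by C-18 reverse-phase HPLC. Values are percent of total recovered HPLC radioactivity.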

Serum [2] = assay: Drug recovery in Sprague-Dawley rat serum at 25 mg/kg, ip after 10 hrs by RP-HPLC analysis; assay type: ADME, organism-based; design: dose 25 mg/kg, route intraperitoneal; conditions: in vivo; method in brief: as §1
[3] = Drug recovery in sephadex G-10 chromatographic fraction of Sprague-Dawley rat urine at 25 mg/kg, ip by RP-HPLC analysis; assay type: ADME, organism-based; design: dose 25 mg/kg, route intraperitoneal; conditions: read-out: Drug recovery
Method in brief: (§2)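 One rat was dosed ip at 25 mg/kg with ³H-labelled parent in aqueous 0.26% Tween 80, and urine was collected over 72 h. Urine was either pentane-extracted or fractionated on Sephadex G-10; fraction III was the radioactive eluate free of appreciable urine constituents. Fractions were analysed by C-18 reverse-phase HPLC as percent of total recovered radioactivity.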

Rattus norvegicus [4] = assay: Hypocholesteremic activity in Sprague-Dawley rat assessed as reduction in serum cholesterol level at 25 mg/kg for 7 days relative to control; assay type: functional; design: scale not given: the % may be the effect or the level left
Method in brief: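 Male rats (200 g) were dosed at 25 mg/kg for 7 days, with dosing starting at 1 p.m. Sera were taken 24 h after the final dose, and serum cholesterol was determined by the method of Block et al. Results are reported as mean ± standard deviation and compared with controls by two-tailed Student's t test.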

Serum [5] = assay: Drug recovery in Sprague-Dawley rat serum at 25 mg/kg, ip after 72 hrs by RP-HPLC analysis; assay type: ADME, organism-based; design: dose 25 mg/kg, route intraperitoneal; conditions: in vivo; method in brief: as §1
[6] = Drug recovery in pentane extract of Sprague-Dawley rat urine at 25 mg/kg, ip by RP-HPLC analysis; assay type: ADME, organism-based; design: dose 25 mg/kg, route intraperitoneal; conditions: read-out: Drug recovery; method in brief: as §2
Serum [7] = assay: Drug recovery in hydrolyzed fraction of Sprague-Dawley rat serum at 25 mg/kg, ip after 72 hrs by RP-HPLC analysis; assay type: ADME, organism-based; design: dose 25 mg/kg, route intraperitoneal; conditions: in vivo
Method in brief: (§3)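 ³H-labelled parent was given at 25 mg/kg ip in aqueous 0.26% Tween 80, and serum was collected by cardiac puncture at 72 h. Part of the serum was hydrolysed for 48 h with aryl sulfatase and glucuronidase, then deproteinized with methanol. The residue was run on C-18 reverse-phase HPLC. Values are percent of total recovered HPLC radioactivity.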

Rattus norvegicus [8] = assay: Estrogenicity in Sprague-Dawley rat assessed as uterus weight measured per gram of body weight at 25 mg/kg, po for 7 days in presence of 17-beta estradiol (reference value: 0.01 +/- 0.02 mg); assay type: ADME, organism-based; design: dose 25 mg/kg, route oral; conditions: in vivo, 168 h
Method in brief: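 From 7 days later they were dosed orally by intubation with aqueous suspensions (25 mg/kg) for 7 consecutive days. On day 8 uteri were blotted free of fluid and weighed, expressed as mg/g body weight ×100. A standard curve came from sc 17β-estradiol in peanut oil, giving µg estradiol equivalent to 25 mg compound.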

Serum [9] = assay: Drug recovery in pentane extract of Sprague-Dawley rat serum treated with 1-(3-Chlorophenyl)-1-methyl-2-phenyl-2-(2-pyridine)ethanol at 25 mg/kg, ip by RP-HPLC analysis; assay type: ADME, organism-based; design: dose 25 mg/kg, route intraperitoneal; conditions: in vivo
[10] = Drug recovery in sephadex G-10 chromatographic fraction of Sprague-Dawley rat urine treated with 1-(3-Chlorophenyl)-1-methyl-2-phenyl-2-(2-pyridine)ethanol at 25 mg/kg, ip by RP-HPLC analysis; assay type: ADME, organism-based; design: dose 25 mg/kg, route intraperitoneal; conditions: in vivo; method in brief: as §2
Serum [11] = assay: Drug recovery in Sprague-Dawley rat serum treated with 1-(3-Chlorophenyl)-1-methyl-2-phenyl-2-(2-pyridine)ethanol at 25 mg/kg, ip after 10 hrs by RP-HPLC analysis; assay type: ADME, organism-based; design: dose 25 mg/kg, route intraperitoneal; conditions: in vivo; method in brief: as §1
Serum [12] = assay: Drug recovery in hydrolyzed fraction of Sprague-Dawley rat serum treated with 1-(3-Chlorophenyl)-1-methyl-2-phenyl-2-(2-pyridine)ethanol at 25 mg/kg, ip after 72 hrs by RP-HPLC analysis; assay type: ADME, organism-based; design: dose 25 mg/kg, route intraperitoneal; conditions: in vivo; method in brief: as §3
Serum [13] = assay: Drug recovery in Sprague-Dawley rat serum treated with 1-(3-Chlorophenyl)-1-methyl-2-phenyl-2-(2-pyridine)ethanol at 25 mg/kg, ip after 72 hrs by RP-HPLC analysis; assay type: ADME, organism-based; design: dose 25 mg/kg, route intraperitoneal; conditions: in vivo; method in brief: as §1
Serum [14] = assay: Drug recovery in Sprague-Dawley rat serum treated with 1-(3-Chlorophenyl)-1-methyl-2-phenyl-2-(2-pyridine)ethanol at 25 mg/kg, ip after 2 hrs by RP-HPLC analysis; assay type: ADME, organism-based; design: dose 25 mg/kg, route intraperitoneal; conditions: in vivo; method in brief: as §1

Row | SMILES | Activity (Rattus norvegicus [8]) | Drug recovery [10] | Drug recovery (Serum [11]) | Drug recovery (Serum [12]) | Drug recovery (Serum [13]) | Activity (Rattus norvegicus [4]) | other results
1 | C/C(=C(/c1ccccc1)c1ccccn1)c1cccc(Cl)c1 | 0.22 µg | – | – | – | – | 36.1% | Drug recovery (Serum [9]): 0.1%
2 | C/C(=C(\c1ccc(O)cc1)c1ccccn1)c1cccc(Cl)c1 | 0.02 µg | 0.4% | 0.3% | 0.3% | 0.2% | 30.5% | –
3 | C=C(c1cccc(Cl)c1)C(c1ccccc1)c1ccccn1 (stereo not given) | – | – | – | – | – | 10.1% | –
4 | C=C(c1cccc(Cl)c1)C(c1ccc(O)cc1)c1ccccn1 (stereo not given) | – | – | – | – | – | 4% | –

Now from value to compound, other results behind:

Row | Activity (Rattus norvegicus [8]) | Drug recovery [10] | Drug recovery (Serum [11]) | Drug recovery (Serum [12]) | Drug recovery (Serum [13]) | SMILES | Activity (Rattus norvegicus [4]) | other results
5 | 0.49 µg | – | – | – | – | CC(O)(c1cccc(Cl)c1)C(c1ccccc1)c1ccccn1 (stereo not given) | 49.5% | Drug recovery (Serum [1]): 22%; Drug recovery (Serum [2]): 0.9%; dose excreted [3]: < 0.1%; Drug recovery (Serum [5]): 1.2%; dose excreted [6]: 1.6%; Drug recovery (Serum [7]): 1.2%
6 | 0.92 µg | – | – | – | – | C/C(=C(\c1ccccc1)c1ccccn1)c1cccc(Cl)c1 | 62.8% | Drug recovery (Serum [9]): 0.1%
7 | 0.92 µg | – | – | – | – | CC(O)(c1cccc(Cl)c1)C(c1ccc(O)cc1)c1ccccn1 (stereo not given) | 43.5% | –
8 | 0.03 µg | 3.3% | 0.9% | 0.4% | 1.1% | C/C(=C(/c1ccc(O)cc1)c1ccccn1)c1cccc(Cl)c1 | 38.1% | –
9 | – | 0.2% | 2.4% | 1.2% | 2.2% | c1ccc(Cc2ccccn2)cc1 | – | Drug recovery (Serum [14]): 4.7%
